SMILES strings stand for the structures. pIC50: −log10 of the molar value.

Assay [1] has as its target Substance-P receptor (Homo sapiens, UniProt P25103, Q165A). Description: Binding affinity against Gln165Ala mutant type human Tachykinin receptor 1 expressed in CHO cells was measured by its ability to displace [125I]- Tyr-8 substance P. It counts as cell-based.
Assay [2] concerns the target T1, Substance-P receptor (Homo sapiens, UniProt P25103). As to the kind of experiment: Binding affinity against human Tachykinin receptor 1 expressed in CHO cells was measured by its ability to displace [125I]- Tyr-8 substance P. It counts as cell-based.
The target in assay [3] is T1, Substance-P receptor. Description: Binding affinity against wild type human Tachykinin receptor 1 expressed in CHO cells was measured by its ability to displace [125I]- Tyr-8 substance P. Type of assay: cell-based.
Assay [4] deals with Mustela putorius furo. As to the kind of experiment: Effect on heart rate of substance P antagonist was determined as change heart rate in the anesthetized ferret at 3 mg/Kg intravenous bolus. It counts as functional. The gist of the method:
(§1)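 Ferrets anesthetized with sodium pentobarbitone (40 mg/kg ip), maintained with sodium barbitalone (300 mg/kg ip); tracheal cannula with artificial ventilation on room air; femoral artery cannulated for recording, femoral vein for dosing. Rising cumulative iv bolus doses, in distilled water (1 mL/kg) or poly(ethylene glycol) (0.5 mL/kg), with matched vehicle controls. Change in heart rate, mean ± SD of at least three determinations.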

Assay [5] relates to Mustela putorius furo. As to the kind of experiment: Effect on heart rate of substance P antagonist was determined as change heart rate in the anesthetized ferret at 0.1 mg/Kg intravenous bolus. Type of assay: functional. The gist of the method:
as §1

In assay [6] the test system is Mustela putorius furo. Description: Effect on heart rate of substance P antagonist was determined as change heart rate in the anesthetized ferret at 0.3 mg/Kg intravenous bolus. It counts as functional. The gist of the method: as §1
For assay [7], the system named is Mustela putorius furo. Description: Effect on heart rate of substance P antagonist was determined as change heart rate in the anesthetized ferret at 1 mg/Kg intravenous bolus. Type of assay: functional. The gist of the method:
as §1

The subject of assay [8] is Mustela putorius furo. Description: Maximum change in the mean arterial blood pressure in the anesthetized ferret of substance P at 0.1 mg/Kg intravenous bolus. Type of assay: functional. The procedure, abridged:
(§2)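 Pentobarbitone-induced (40 mg/kg ip), barbitalone-maintained (300 mg/kg ip) ferret anesthesia; trachea cannulated, ventilated with room air; blood pressure recorded via femoral artery, compounds given via femoral vein as rising cumulative iv boluses in distilled water (1 mL/kg) or poly(ethylene glycol) (0.5 mL/kg), matched vehicle controls. Maximum change in mean arterial pressure, mean ± SD, at least three determinations.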

For assay [9], the system named is Mustela putorius furo. Description: Maximum change in the mean arterial blood pressure in the anesthetized ferret of substance P at 0.3 mg/Kg intravenous bolus. It counts as functional. The gist of the method: as §2
Assay [10] concerns Mustela putorius furo. As to the kind of experiment: Maximum change in the mean arterial blood pressure in the anesthetized ferret of substance P at 1 mg/Kg intravenous bolus. Type of assay: functional. The gist of the method:
(§3)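 Ferrets were anesthetized with sodium pentobarbitone (40 mg/kg ip), maintained with sodium barbitalone (300 mg/kg ip), tracheally cannulated and ventilated with room air. Blood pressure was recorded via the femoral artery. Rising cumulative iv bolus doses (vehicle: distilled water, 1 mL/kg, or PEG, 0.5 mL/kg) went in via the femoral vein, with vehicle controls. Maximum change in mean arterial pressure is mean ± SD, n≥3.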

For assay [11], the system named is Mustela putorius furo. As to the kind of experiment: Maximum change in the mean arterial blood pressure in the anesthetized ferret of substance P at 3 mg/Kg intravenous bolus. Type of assay: functional. The gist of the method: as §3
Assay [12] has as its system Cavia porcellus. Description: Inhibition of substance P-induced dermal plasma extravasation in the guinea pig 1 hr after oral dose. To be noted: PIG1, Plasma, read-out: ID50 (the source's name). Type of assay: functional. The procedure, abridged: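 Guinea pigs were dosed orally 1 h before 0.5 pmol substance P was injected into the dorsal skin. Evans blue was given iv before the challenge. Plasma leakage was quantified from dye levels in the skin around the injection sites, and ID50 was expressed in mg/kg.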

The subject of assay [13] is Mustela putorius furo. Description: Maximum change in the mean arterial blood pressure in the anesthetized ferret of substane P at 0.1 mg/Kg intravenous bolus. Type of assay: functional. The procedure, abridged:
as §2

Assay [14] deals with Mustela putorius furo. Description: Maximum change in the mean arterial blood pressure in the anesthetized ferret of substane P at 0.3 mg/Kg intravenous bolus. Type of assay: functional. The procedure, abridged:
as §2

The test system of assay [15] is Mustela putorius furo. Description: Maximum change in the mean arterial blood pressure in the anesthetized ferret of substane P at 1 mg/Kg intravenous bolus. Type of assay: functional. The procedure, abridged:
as §2

For assay [16], the system named is Mustela putorius furo. As to the kind of experiment: Maximum change in the mean arterial blood pressure in the anesthetized ferret of substane P at 3 mg/Kg intravenous bolus. It counts as functional. The procedure, abridged:
as §2

Sequence of Substance-P receptor (Homo sapiens, UniProt P25103, Q165A) (P25103 whole entry Q165A): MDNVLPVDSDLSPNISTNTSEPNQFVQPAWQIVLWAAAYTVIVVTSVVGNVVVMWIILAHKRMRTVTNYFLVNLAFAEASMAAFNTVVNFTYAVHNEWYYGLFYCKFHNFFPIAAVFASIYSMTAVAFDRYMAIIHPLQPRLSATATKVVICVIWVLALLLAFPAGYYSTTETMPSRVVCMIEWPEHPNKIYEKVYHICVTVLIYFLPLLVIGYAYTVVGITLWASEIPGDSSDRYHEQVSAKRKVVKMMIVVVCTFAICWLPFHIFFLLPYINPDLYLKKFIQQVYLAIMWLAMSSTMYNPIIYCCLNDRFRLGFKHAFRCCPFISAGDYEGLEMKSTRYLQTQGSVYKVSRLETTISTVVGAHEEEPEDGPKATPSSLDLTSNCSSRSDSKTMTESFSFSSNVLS
T1 sequence (P25103 whole entry): as the sequence (P25103 whole entry Q165A) above, with A165Q counted along it

What is called pIC50 is the negative decadic logarithm of the IC50, by convention in mol/L. The low end stands for a large IC50, the high end for a small IC50. Take `O=C(CCCN1CCOCC1)N[C@@H](Cc1c[nH]c2ccccc12)C(=O)CCc1cc(C(F)(F)F)cc(C(F)(F)F)c1`: the pIC50 is 8.85 in assay [1], 9.77 in assay [2] and 9.62 in [3].

Turning to `O=C(CN1CCOCC1)N[C@@H](Cc1c[nH]c2ccccc12)C(=O)CCc1cc(C(F)(F)F)cc(C(F)(F)F)c1`, the negative logarithm of the IC50 (pIC50) in [1] was 8.40; in assay [2] it was 8.46; in [3], 8.70.

Take `Cc1cc(C)cc(CN(C)C(=O)[C@H](Cc2c[nH]c3ccccc23)NC(=O)c2ccccc2)c1`: in assay [2], the pIC50 was 5.99.

In assay [2], `CN(C)CCCCC(=O)N[C@@H](Cc1c[nH]c2ccccc12)C(=O)CCc1cc(C(F)(F)F)cc(C(F)(F)F)c1` had a pIC50 of 9.22.

`O=C(CCc1ccncc1)N[C@@H](Cc1c[nH]c2ccccc12)C(=O)CCc1cc(C(F)(F)F)cc(C(F)(F)F)c1` had a pIC50 in [2] of 9.33.

For `O=C(CCc1cc(C(F)(F)F)cc(C(F)(F)F)c1)[C@H](Cc1c[nH]c2ccccc12)NC(=O)C12CCN(CC1)CC2`, the “Change in heart rate” value in assay [4] was 1; in assay [5], 3; in [6], 2; in [7], 1. For the same molecule, the MABP was found to be 2 in assay [8], 4 in assay [9], 18 in assay [10] and 34 in assay [11]. Moreover, in [12], the ED50 was found to be 1.8 mg/kg. For the same molecule, the pIC50 in assay [1] is 8.10; in assay [2] it was 9.05; in assay [3], 9.00.

Consider `CC(=O)N[C@H](COCc1cc(C)cc(C)c1)Cc1c[nH]c2ccccc12`, for which the negative logarithm of the IC50 (pIC50) in assay [2] was 6.12.

In turn, `O=C(CCC1CCNCC1)N[C@@H](Cc1c[nH]c2ccccc12)C(=O)CCc1cc(C(F)(F)F)cc(C(F)(F)F)c1` had a pIC50 in assay [2] of 9.43.

Consider `COc1ccccc1CN[C@H]1CCCN[C@H]1c1ccccc1` [CP-99994], for which the MABP in assay [8] was determined as 10; in assay [9], 13; in [10], 12. Moreover, the ED50 in assay [12] was 1.6 mg/kg.

Consider `O=C(CCN1CCCCC1)N[C@@H](Cc1c[nH]c2ccccc12)C(=O)CCc1cc(C(F)(F)F)cc(C(F)(F)F)c1`, for which the pIC50 in assay [2] is 9.22.

Turning to `FC(F)(F)c1cccc(CO[C@H]2C3CCN(CC3)[C@H]2C(c2ccccc2)c2ccccc2)c1`, the pIC50 in assay [1] is 5.68; in assay [2] it was 7.28; in assay [3] it was 7.28.

Consider `CN(C)CCC(=O)N[C@@H](Cc1c[nH]c2ccccc12)C(=O)CCc1cc(C(F)(F)F)cc(C(F)(F)F)c1`, for which the ED50 in assay [12] turned out to be 10 mg/kg.

On to `COc1ccccc1CN[C@H]1C2CCN(CC2)[C@H]1C(c1ccccc1)c1ccccc1` [CP-96345], for which the “Change in heart rate” value in assay [4] came to 65; in assay [5] it was 7; in assay [6], 13; in assay [7], 21. Also, the MABP in assay [13] is reported as 11; in assay [14], 21; in assay [15], 46; in assay [16], 63.

`O=C(CCCN1CCCC1)N[C@@H](Cc1c[nH]c2ccccc12)C(=O)CCc1cc(C(F)(F)F)cc(C(F)(F)F)c1` had a pIC50 in [2] of 9.52.

As for `CN(C)CCCC(=O)N[C@@H](Cc1c[nH]c2ccccc12)C(=O)CCc1cc(C(F)(F)F)cc(C(F)(F)F)c1`, the ED50 in assay [12] stood at 4 mg/kg. This molecule also gave a pIC50 in [2] of 9.15.

In assay [10], `O=C(Cc1ccncc1)N[C@@H](Cc1c[nH]c2ccccc12)C(=O)CCc1cc(C(F)(F)F)cc(C(F)(F)F)c1` returned an MABP of -20. Besides, in assay [12], the ED50 stood at 1.9 mg/kg. The pIC50 in assay [1] is 8.00; in assay [2], 9.30; in [3] it was 9.40.

Molecule `O=C(Cc1cnc[nH]1)N[C@@H](Cc1c[nH]c2ccccc12)C(=O)CCc1cc(C(F)(F)F)cc(C(F)(F)F)c1` showed a pIC50 in assay [2] of 8.42.
